Experiments:
[1] = target: Transthyretin (Homo sapiens) (UniProt P02766); experiment: Percentage compound remaining at the conclusion of the acid-mediated fibril formation assay (72 h) in absence of TTR, assay conditions, compound (7.2 uM), pH 4.4, 37C
Method in brief: (§1)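 Compound at 7.2 µM was incubated in the dark with or without 3.6 µM WT-TTR under acid fibril conditions (pH 4.4, 37 °C, 72 h). Analytical RP-HPLC peak area of the compound at the end was compared with the area at the start. Measurement error stated as 4%.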

[2] = target: Transthyretin (Homo sapiens) (UniProt P02766); experiment: Percentage compound remaining at the conclusion of the acid-mediated fibril formation assay (72 h), assay conditions compound (7.2 uM), WT-TTR (3.6 uM, pH 4.4, 37C); method in brief: as §1
[3] = target: Transthyretin (Homo sapiens) (UniProt P02766); experiment: Binding stoichiometry to TTR in human blood plasma determined by antibody capture/HPLC method; type: cell-free
Method in brief: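 Human blood plasma spiked to 10.8 µM test compound from a 2.16 mM DMSO stock and incubated 24 h at 37 °C. Plasma was precleared with plain Sepharose for 1 h at 4 °C, then split into three aliquots for anti-TTR antibody-resin capture (20 min, 4 °C) in 10 mM Tris pH 8.0, 140 mM NaCl. Resin washed, eluted with 100 mM triethylamine pH 11.5, eluate analysed by HPLC for compound:TTR stoichiometry.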

[4] = target: Transthyretin (Homo sapiens) (UniProt P02766); experiment: Percentage of WT-TTR (3.6 uM) amyloid fibril formation at pH 4.4 upon incubation with the compound (7.2 uM)
Method in brief: (§2)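 WT-TTR (7.2 µM, 0.4 mg/mL) in 10 mM phosphate pH 7.2, 100 mM KCl, 1 mM EDTA was preincubated 30 min at 37 °C with inhibitor added from a 1.44 mM DMSO stock. An equal volume of 200 mM acetate pH 4.2 brought the sample to pH 4.4 (3.6 µM TTR, 7.2 µM compound final). Left 72 h at 37 °C, vortexed, turbidity read at 350 and 400 or 500 nm. Run in duplicate or triplicate.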

[5] = target: Transthyretin (Homo sapiens) (UniProt P02766); experiment: Percentage of WT-TTR (3.6 uM) amyloid fibril formation at pH 4.4 upon incubation with the compound (7.2 uM); compound is unstable; method in brief: as §2
[6] = target: Transthyretin (Homo sapiens) (UniProt P02766); experiment: Percentage compound remaining at the conclusion of the acid-mediated fibril formation assay (72 h), assay conditions compound (7.2 uM), WT-TTR (3.6 uM, pH 7.2, 37C)
Method in brief: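 Compound at 7.2 µM was incubated in the dark with 3.6 µM WT-TTR at 37 °C for 72 h, with the buffer held at pH 7.2. Analytical RP-HPLC peak area of the compound at the end was compared with the area at the start.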

| Activity [1] [%] | Activity [2] [%] | Binding stoichiometry [3] | Formation [4] [%] | Formation [5] | Activity [6] [%] | Structure (SMILES) |
| --- | --- | --- | --- | --- | --- | --- |
| 4 | 74 | < 0.5 | 1 |  |  | O=C(O)c1ccccc1O/N=C/c1cc(Cl)cc(Cl)c1 |
| 79 | 84 | 1.31 | 0 |  |  | O=C(O)c1ccc(O/N=C/c2ccccc2C(F)(F)F)cc1 |
| 88 | 81 | < 0.5 | 0 |  |  | O=C(O)c1ccc(O/N=C/c2cc(Br)c(O)c(Br)c2)cc1 |
|  | 83 | 1.38 | 3 |  | 76 | O=C(O)c1ccc(/C=N/Oc2ccccc2C(F)(F)F)cc1 |
| 89 | 100 | 1.71 | 1 |  |  | Oc1c(I)cc(/C=N/Oc2ccccc2C(F)(F)F)cc1I |

Continued, compound first:

| Structure (SMILES) | Activity [1] [%] | Activity [2] [%] | Binding stoichiometry [3] | Formation [4] [%] | Formation [5] | Activity [6] [%] |
| --- | --- | --- | --- | --- | --- | --- |
| Oc1c(I)cc(/C=N/Oc2ccccc2)cc1I | 24 | 79 | 0.89 | 0 |  |  |
| O=C(O)c1ccccc1/C=N/Oc1ccccc1C(=O)O |  |  |  |  | Unstable |  |
| O=C(O)c1ccc(O/N=C/c2c(Cl)cccc2Cl)cc1 | 85 | 81 | 0.81 | 0 |  |  |
| Oc1c(Br)cc(/C=N/Oc2ccccc2)cc1Br | 8 | 76 | 1.02 | 0 |  |  |
| O=C(O)c1cccc(O/N=C/c2ccccc2C(F)(F)F)c1 | 20 | 88 | 1 | 1 |  |  |
| O=C(O)c1cccc(O/N=C/c2cc(I)c(O)c(I)c2)c1 | 81 | 77 | < 0.5 | 0 |  |  |
| Oc1c(Br)cc(/C=N/Oc2ccccc2C(F)(F)F)cc1Br | 78 | 98 | 1.86 | 1 |  |  |
| O=C(O)c1ccc(O/N=C/c2cc(I)c(O)c(I)c2)cc1 | 91 | 83 | < 0.5 | 1 |  |  |

Reference: ChEMBL document CHEMBL1142707, “Bisaryloxime ethers as potent inhibitors of transthyretin amyloid fibril formation” (J Med Chem, 2005)
